Reference: ChEMBL document CHEMBL1123969, “Cardiovascular effects of new water-soluble derivatives of forskolin” (J Med Chem, 1988)
Converted amounts (≈) assume the structure as drawn. The source made the active and inactive calls. The rule behind the calls is not given here.

Experiments:
Felis catus [1] = assay: Effective dose for lowering blood pressure in anesthetized cat when administered intravenously; assay type: functional; conditions: iv
Procedure, shortened: (§1)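 Cats of either sex, 3–4 kg, under ether induction and chloralose (70 mg/kg iv). Compounds in distilled water or propylene glycol were given iv via the femoral vein at 0.01–10 mg/kg. Fall in mean arterial pressure read 10 min post-dose. ED20 taken graphically from the log dose-response curve, with doses run in triplicate.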

Canis familiaris [2] = assay: Dose required to produce 50 % increase in left ventricular dP/dt max in anesthetized dogs when administered intravenously; assay type: functional; conditions: Canis lupus familiaris, Heart left ventricle, iv
Procedure, shortened: (§2)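 Male mongrel dogs (10–18 kg), anesthetized with pentobarbital sodium 35 mg/kg iv, then infused with pentobarbitone 3–5 mg/kg per h, intubated and breathing spontaneously. Compounds in distilled water, given iv via the femoral vein in 0.1 mL/kg. Four to six doses between 0.01 and 3 mg/kg, 10–30 min apart. Percent change in LV dP/dt max over the initial value; ED50 taken from the dose-response curve.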

Cavia porcellus [3] = species: Cavia porcellus; assay: Positive inotropic activity in spontaneously beating guinea pig atria; assay type: functional, organism-based
Procedure, shortened: (§3)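 Guinea pig atria, spontaneously beating, in Ringer solution at 32 °C gassed with 95% O2/5% CO2. Isometric force recorded at 0.5–1 g initial tension after 30 min stabilization. Compounds in water or propylene glycol given cumulatively at 0.01–30 μg/mL, with 7 min contact per dose. EC50 for a 50% force increase taken graphically from the dose-response curve, in triplicate.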

[4] = Acute toxicity in mice when administered intraperitoneally; assay type: organism-based; conditions: mouse, in vivo, ip
Procedure, shortened: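 Mice (18-20 g), either sex; compound dissolved in distilled water or suspended in 0.5% (carboxymethyl)cellulose, injected ip at 10, 30, 100, 300 and 1000 mg/kg (1 mL/100 g body weight). Animals observed for 48 h. Approximate LD50 calculated by the Campbell and Richter method.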

Felis catus [5] = assay: Effective dose for lowering of blood pressure in anesthetized cat when administered intravenously; NA=Not active; assay type: functional, organism-based; procedure, shortened: as §1
Cavia porcellus [6] = species: Cavia porcellus; assay: Positive inotropic activity was assessed in spontaneously beating guinea pig atria; NA=Not active; assay type: functional, organism-based; procedure, shortened: as §3
Canis familiaris [7] = assay: Percent increase of heart rate in anesthetized dogs at a dose of 0.1 mg/kg; assay type: functional, Canis lupus familiaris
Procedure, shortened: (§4)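 Anesthesia was pentobarbital sodium 35 mg/kg iv, maintained with pentobarbitone 3–5 mg/kg per h. Male mongrel dogs, 10–18 kg, intubated for spontaneous breathing. Aqueous solutions were given iv via the femoral vein at 0.1 mL/kg, in escalating doses with 10–30 min between doses. Mean BP fall and percent heart-rate increase were recorded at each dose, with lead II ECG.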

Canis familiaris [8] = assay: Percent increase of heart rate in anesthetized dogs at a dose of 0.3 mg/kg; assay type: functional, Canis lupus familiaris; procedure, shortened: as §4
Canis familiaris [9] = assay: Percent increase of heart rate in anesthetized dogs at a dose of 1 mg/kg; assay type: functional, Canis lupus familiaris; procedure, shortened: as §4
Canis familiaris [10] = assay: Fall in mean blood pressure in anesthetized dogs at a dose of 0.1 mg/kg; assay type: functional, Canis lupus familiaris; procedure, shortened: as §4
Canis familiaris [11] = assay: Fall in mean blood pressure in anesthetized dogs at a dose of 0.3 mg/kg; assay type: functional, Canis lupus familiaris; procedure, shortened: as §4
Canis familiaris [12] = assay: Fall in mean blood pressure in anesthetized dogs at a dose of 1 mg/kg; assay type: functional, Canis lupus familiaris; procedure, shortened: as §4
Canis familiaris [13] = assay: Percent increase of heart rate in anesthetized dogs at a dose of 0.03 mg/kg; assay type: functional, Canis lupus familiaris; procedure, shortened: as §4
Canis familiaris [14] = species: Canis familiaris; assay: (§5) Percent increase in LV dP/dt max; assay type: functional, Canis lupus familiaris; procedure, shortened: as §2
Canis familiaris [15] = species: Canis familiaris; assay: as §5; assay type: functional, Canis lupus familiaris; procedure, shortened: as §2; remark: listed apart in the source
Canis familiaris [16] = species: Canis familiaris; assay: as §5; assay type: functional, Canis lupus familiaris; procedure, shortened: as §2; remark: listed apart in the source
Canis familiaris [17] = species: Canis familiaris; assay: as §5; assay type: functional, Canis lupus familiaris; procedure, shortened: as §2; remark: listed apart in the source

Structure (SMILES)	EC50 (Cavia porcellus [6])	ED20 (Felis catus [1])	ED50 (Canis familiaris [2])	EC50 (Cavia porcellus [3])	LD50 [4]	ED20 (Felis catus [5])	other results
C=C[C@@]1(C)CC(=O)[C@]2(O)[C@@]3(C)[C@@H](O)CCC(C)(C)[C@@H]3[C@H](O)[C@H](OC(C)=O)[C@@]2(C)O1 [COLFORSIN]		0.038 mg/kg	0.007 mg/kg	0.02 µg/mL (≈ 0.0487 µM)	92 mg/kg		
C=C[C@@]1(C)CC(=O)[C@]2(O)C3(C)C(C(OC(=O)CN4CCOCC4)C(O)[C@@]2(C)O1)C(C)(C)CC[C@@H]3O.Cl (stereo partly drawn)		3 mg/kg	0.11 mg/kg	0.5 µg/mL	82.5 mg/kg		
C=C[C@@]1(C)CC(=O)[C@]2(O)C3(C)C(C(OC(=O)CN4CCC(O)CC4)C(O)[C@@]2(C)O1)C(C)(C)CC[C@@H]3O.Cl (stereo partly drawn)				3 µg/mL		inactive	
C=C[C@@]1(C)CC(=O)[C@]2(O)C3(C)C(C(OC(=O)CCCN4CCN(C)CC4)C(O)[C@@]2(C)O1)C(C)(C)CC[C@@H]3O.Cl (stereo partly drawn)		1 mg/kg	0.41 mg/kg	0.2 µg/mL	65 mg/kg		
C=C[C@@]1(C)CC(=O)[C@]2(O)C3(C)C(C(O)C(OC(=O)CN4CCC(O)(c5ccccc5)CC4)[C@@]2(C)O1)C(C)(C)CC[C@@H]3O.Cl (stereo partly drawn)	Not Active					inactive	
C=C[C@@]1(C)CC(=O)[C@]2(O)C3(C)C(C(OC(=O)CN4CCCCC4)C(O)[C@@]2(C)O1)C(C)(C)CC[C@@H]3O.Cl (stereo partly drawn)		3 mg/kg	0.052 mg/kg	1.8 µg/mL	85 mg/kg		Heart rate (Canis familiaris [7]): 8.8%; Heart rate (Canis familiaris [8]): 9.8%; Heart rate (Canis familiaris [9]): 13.8%; BP (Canis familiaris [10]): 8.8 mmHg; BP (Canis familiaris [11]): 30.2 mmHg; BP (Canis familiaris [12]): 72 mmHg; Heart rate (Canis familiaris [13]): 6.2%; Activity (Canis familiaris [14]): 64%; Activity (Canis familiaris [15]): 94%; Activity (Canis familiaris [16]): 123%; Activity (Canis familiaris [17]): 48%
C=C[C@@]1(C)CC(=O)[C@]2(O)C3(C)C(C(O)C(OC(=O)C(C)N4CCOCC4)[C@@]2(C)O1)C(C)(C)CC[C@@H]3O.Cl (stereo partly drawn)		2 mg/kg	0.04 mg/kg	0.27 µg/mL	30 mg/kg		
C=C[C@@]1(C)CC(=O)[C@]2(O)C3(C)C(C(OC(=O)CCN4CCCCC4)C(O)[C@@]2(C)O1)C(C)(C)CC[C@@H]3O.Cl (stereo partly drawn)		1 mg/kg	0.3 mg/kg	0.5 µg/mL	30 mg/kg		
C=C[C@@]1(C)CC(=O)[C@]2(O)C3(C)C(C(OC(=O)CN4CCC(C)CC4)C(O)[C@@]2(C)O1)C(C)(C)CC[C@@H]3O.Cl (stereo partly drawn)				2.6 µg/mL		inactive	
C=C[C@@]1(C)CC(=O)[C@]2(O)C3(C)C(C(O)C(OC(=O)CNC(=O)OC(C)(C)C)[C@@]2(C)O1)C(C)(C)CC[C@@H]3O (stereo partly drawn)				9.2 µg/mL (≈ 17.5 µM)		inactive	
C=C[C@@]1(C)CC(=O)[C@]2(O)C3(C)C(C(O)C(OC(=O)CN4CCOCC4)[C@@]2(C)O1)C(C)(C)CC[C@@H]3O.Cl (stereo partly drawn)			0.035 mg/kg	0.35 µg/mL	25 mg/kg		
C=C[C@@]1(C)CC(=O)[C@]2(O)C3(C)C(C(OC(=O)Cn4c(=O)c5c(ncn5COCCOC)n(C)c4=O)C(O)[C@@]2(C)O1)C(C)(C)CC[C@@H]3O (stereo partly drawn)	Not Active					inactive	

Continued, in another order:

EC50 (Cavia porcellus [6])	Structure (SMILES)	ED20 (Felis catus [1])	ED50 (Canis familiaris [2])	EC50 (Cavia porcellus [3])	LD50 [4]	ED20 (Felis catus [5])	other results
Not Active	C=C[C@@]1(C)CC(=O)[C@]2(O)C3(C)C(C(OC(=O)CN(CC)CC)C(O)[C@@]2(C)O1)C(C)(C)CC[C@@H]3O.Cl (stereo partly drawn)					inactive	
Not Active	C=C[C@@]1(C)CC(=O)[C@]2(O)C3(C)C(C(O)C(OC(=O)CN4C(C)CCCC4C)[C@@]2(C)O1)C(C)(C)CC[C@@H]3O.Cl (stereo partly drawn)					inactive	
Not Active	C=C[C@@]1(C)CC(=O)[C@]2(O)C3(C)C(C(OC(=O)CN4C(C)CCCC4C)C(O)[C@@]2(C)O1)C(C)(C)CC[C@@H]3O.Cl (stereo partly drawn)					inactive	
Not Active	C=C[C@@]1(C)CC(=O)[C@]2(O)C3(C)C(C(OC(=O)CCN4CCOCC4)C(O)[C@@]2(C)O1)C(C)(C)CC[C@@H]3O.Cl (stereo partly drawn)					inactive	
Not Active	C=C[C@@]1(C)CC(=O)[C@]2(O)C3(C)C(C(O)C(OC(=O)CN(CC(=O)OC4C(O)C5C(C)(C)CC[C@H](O)C5(C)[C@@]5(O)C(=O)C[C@](C)(C=C)O[C@]45C)Cc4ccccc4)[C@@]2(C)O1)C(C)(C)CC[C@@H]3O (stereo partly drawn)					inactive	
